Consider nine compounds from ChEMBL document CHEMBL1145412, “Impact of the 3,6,9-trioxadecyloxy group on desazadesferrithiocin analogue iron clearance and organ distribution” (J Med Chem, 2007).

In series [1] the test system is Sapajus apella. The series is described as follows: Iron-clearing efficiency in iron-loaded Cebus apella assessed as excretion in stool at 75 umol/kg, po relative to control. It is filed as functional. An outline of the steps: (§1)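 Iron-loaded Cebus apella monkeys given the chelator orally, prepared as for rats except some solubilized in 40% Cremophor RH-40/water. Feces and urine collected at 24 h intervals from 4 d before to 5 d after dosing; iron by flame AAS. Efficiency = (2-day post-drug iron output minus 4-day pre-drug mean) / theoretical 2:1 output, %. Stool/urine split given. Mean ± SEM.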

A short description of series [2]: Ratio of iron clearing efficiency in iron-overloaded Cebus apella to non-iron-overloaded Sprague-Dawley rat. It is filed as functional. An outline of the steps: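 Performance ratio = mean ICE in iron-overloaded primates divided by mean ICE in non-overloaded rats.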
Series [3] deals with Rattus norvegicus. The series can be described thus: Iron-clearing efficiency in non-iron overloaded Sprague-Dawley rat assessed as excretion in bile at 300 umol/kg, po relative to control. It is filed as functional. An outline of the steps:
(§2)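 Male Sprague-Dawley rats (400-450 g), bile-duct cannulated and not iron overloaded, given one oral 300 µmol/kg dose. Given in water, as monosodium salt (1 equiv NaOH) or in 40% Cremophor. Bile collected every 3 h for up to 48 h and urine every 24 h; iron by flame AAS. Efficiency = (treated minus control iron excretion) / theoretical 2:1 output, %; bile/urine split given.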

Series [4] deals with Rattus norvegicus. The series can be described thus: Iron-clearing efficiency in non-iron overloaded Sprague-Dawley rat assessed as excretion in urine at 300 umol/kg, po relative to control. In kind it is functional. An outline of the steps: as §2
Series [5] relates to Sapajus apella. The series can be described thus: Iron-clearing efficiency in iron-loaded Cebus apella assessed as excretion in urine at 75 umol/kg, po relative to control. It is filed as functional. An outline of the steps: as §1
Series [6] concerns Rattus norvegicus. The series is described as follows: Iron clearance in non-iron overloaded Sprague-Dawley rat at 300 umol/kg, po at 3 hrs. In kind it is functional. An outline of the steps:
(§3)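 Male Sprague-Dawley rats (400-450 g) with bile-duct cannulation and no iron overload, given a single oral 300 µmol/kg dose. Bile collected at 3 h intervals for up to 48 h. Iron measured by flame atomic absorption and reported as µg iron per kg body weight at each interval.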

The subject of series [7] is Rattus norvegicus. The series is described as follows: Iron clearing efficiency in non-iron overloaded Sprague-Dawley rat at 300 umol/kg, po in presence of 250 mg/kg/dose sodium benzoate. It is filed as functional. An outline of the steps:
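Bile-duct-cannulated rats given the chelator orally at 300 µmol/kg. Sodium benzoate in distilled water, 250 mg/kg/dose sc, given 0.5 h before the chelator and then hourly for five more doses. Iron in bile and urine measured by flame AAS. Efficiency = (treated minus control iron excretion) / theoretical output for a 2:1 complex, as percent.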

Series [8] concerns Kidney. The series can be described thus: Distribution in kidney in non-iron overloaded Sprague-Dawley rat at 300 umol/kg, sc after 1 hr. In kind it is ADME, organism-based. The note with it: in vivo. An outline of the steps: (§4)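 Tissue distribution: rats dosed once sc at 300 µmol/kg. Plasma, kidney, liver, heart and pancreas sampled at 0.5, 1, 2 and 4 h. Plasma chelator reported in µM and tissue levels as nmol compound per g wet weight. n = 3 per time point.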

For series [9], the system named is Kidney. The series can be described thus: Distribution in kidney in non-iron overloaded Sprague-Dawley rat at 300 umol/kg, sc after 4 hrs. It is filed as ADME, organism-based. The note with it: in vivo. An outline of the steps: as §4
Series [10] has as its system Rattus norvegicus. The series can be described thus: Iron clearance in non-iron overloaded Sprague-Dawley rat at 300 umol/kg, po at 6 hrs. In kind it is functional. An outline of the steps: as §3
Series [11] relates to Rattus norvegicus. The series can be described thus: Iron-clearing efficiency in non-iron overloaded Sprague-Dawley rat at 300 umol/kg, po after 48 hrs relative to control. In kind it is functional. An outline of the steps:
as §2

Series [12] relates to Rattus norvegicus. The series can be described thus: Iron-clearing efficiency in non-iron overloaded Sprague-Dawley rat assessed as excretion in bile at 300 umol/kg, po after 48 hrs relative to control. It is filed as functional. An outline of the steps: as §2
For series [13], the system named is Rattus norvegicus. The series can be described thus: Iron-clearing efficiency in non-iron overloaded Sprague-Dawley rat assessed as excretion in urine after 48 hrs at 300 umol/kg, po relative to control. In kind it is functional. An outline of the steps:
as §2

A short description of series [14]: Partition coefficient, log P in TRIS buffer at pH 7.4. It is filed as physicochemical. An outline of the steps:
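Shake-flask direct method in TRIS buffer, pH 7.4. Reported as log of the fraction in the octanol layer (log Papp).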

In series [15] the test system is Sapajus apella. The series is described as follows: Iron-clearing efficiency in iron-loaded Cebus apella at 75 umol/kg, po relative to control. It is filed as functional. An outline of the steps: as §1
Series [16] concerns Kidney. The series can be described thus: Distribution in kidney in non-iron overloaded Sprague-Dawley rat at 300 umol/kg, sc after 0.5 hrs. The note with it: in vivo. It is filed as ADME, organism-based. An outline of the steps:
as §4

The subject of series [17] is Kidney. The series is described as follows: Distribution in kidney in non-iron overloaded Sprague-Dawley rat at 300 umol/kg, sc after 2 hrs. In kind it is ADME, organism-based. Particulars: in vivo. An outline of the steps: as §4
Series [18] relates to Liver. The series is described as follows: Distribution in liver in non-iron overloaded Sprague-Dawley rat at 300 umol/kg, sc after 0.5 hrs. In kind it is ADME, organism-based. The note with it: in vivo. An outline of the steps:
as §4

Series [19] deals with Liver. The series can be described thus: Distribution in liver in non-iron overloaded Sprague-Dawley rat at 300 umol/kg, sc after 1 hr. The note with it: in vivo. It is filed as ADME, organism-based. An outline of the steps:
as §4

Series [20] is described as follows: Distribution in plasma in non-iron overloaded Sprague-Dawley rat at 300 umol/kg, sc after 0.5 hrs. It is filed as ADME, organism-based. An outline of the steps:
as §4

Series [21] deals with Plasma. The series is described as follows: Distribution in plasma in non-iron overloaded Sprague-Dawley rat assessed as decrease in concentration at 300 umol/kg, sc after 1 hr. It is filed as ADME, organism-based. More on the design: scale not given: the % may be the effect or the level left. The note with it: in vivo. An outline of the steps: as §4
The subject of series [22] is Plasma. The series can be described thus: Distribution in plasma in non-iron overloaded Sprague-Dawley rat assessed as decrease in concentration at 300 umol/kg, sc after 2 hrs. In kind it is ADME, organism-based. More on the design: scale not given: the % may be the effect or the level left. Particulars: in vivo. An outline of the steps: as §4
The test system of series [23] is Plasma. The series is described as follows: Distribution in plasma in non-iron overloaded Sprague-Dawley rat assessed as decrease in concentration at 300 umol/kg, sc after 4 hrs. It is filed as ADME, organism-based. More on the design: scale not given: the % may be the effect or the level left. Particulars: in vivo. An outline of the steps: as §4
A short description of series [24]: Distribution in pancreas per wet weight in non-iron overloaded Sprague-Dawley rat at 300 umol/kg, sc after 2 hrs. The note with it: in vivo.
Series [25] concerns Rattus norvegicus. The series can be described thus: Iron-clearing efficiency in non-iron overloaded Sprague-Dawley rat at 300 umol/kg, po relative to control. In kind it is functional. An outline of the steps:
as §2

As for `COc1ccc(O)c(C2=N[C@@](C)(C(=O)[O-])CS2)c1.[Na+]`, the Activity with Sapajus apella [1] was found to be 94%; with Rattus norvegicus [3], 95%; in the series on Rattus norvegicus [4], 5%; in the series on Sapajus apella [5], 6%. The Ratio in series [2] worked out at 3.
`C[C@]1(C(=O)[O-])CSC(c2ccc(O)cc2O)=N1.[Na+]` [DEFERITRIN SODIUM]: the Activity was 88% in the series on Sapajus apella [1]; 68 µg/kg in the series on Rattus norvegicus [6]; 100% in the series with Rattus norvegicus [3]; 0% with Rattus norvegicus [4]; 12% with Sapajus apella [5]; 12% in the series with Rattus norvegicus [7]. Also, the Drug uptake in the series on Kidney [8] was 179 nmol/g; in the series with Kidney [9], 27 nmol/g.
`C[C@]1(C(=O)[O-])CSC(c2cc(O)ccc2O)=N1.[Na+]`: the Activity in the series on Sapajus apella [1] is 88%; with Rattus norvegicus [3] it was 99%; in the series on Rattus norvegicus [4], 1%; in the series on Sapajus apella [5], 12%. In addition, the Ratio in series [2] is 12.6.
`COc1ccc(C2=N[C@@](C)(C(=O)[O-])CS2)c(O)c1.[Na+]`: the Activity in the series with Sapajus apella [1] stood at 91%; with Rattus norvegicus [3], 98%; in the series with Rattus norvegicus [4] it was 2%; in the series on Sapajus apella [5], 9%.
For `COCCOCCOCCOc1cccc(C2=N[C@@](C)(C(=O)[O-])CS2)c1O.[Na+]`, the Activity is 72% with Sapajus apella [1]; 287 µg/kg in the series with Rattus norvegicus [10]; 10.6% in the series on Rattus norvegicus [11]; 95% in the series on Rattus norvegicus [12]; 5% with Rattus norvegicus [13]; 24.5% with Sapajus apella [15]. The Activity in the series with Sapajus apella [5] was found to be 28%; in the series on Plasma [21], 26%; in the series with Plasma [22], 61%; with Plasma [23], 79%. Besides, the Ratio in series [2] turned out to be 2.3. In [14], this compound came in with a logD of -1.22. For the same compound, the Drug uptake in the series with Kidney [16] was 280 nmol/g; with Kidney [8], 259 nmol/g; in the series with Kidney [17], 145 nmol/g; with Kidney [9] it was 90 nmol/g; in the series on Liver [18], 242 nmol/g; in the series with Liver [19] it was 318 nmol/g. In [24], this compound registered a Drug uptake of 16 nmol/g. For the same compound, the concentration at 0.5 h in series [20] was found to be 62 µM.
Take `COc1cccc(C2=N[C@@](C)(C(=O)[O-])CS2)c1O.[Na+]`: the Activity in the series with Sapajus apella [1] is 91%; in the series with Rattus norvegicus [11] it was 12.4%; in the series on Rattus norvegicus [12], 99%; in the series with Rattus norvegicus [13], 1%; in the series on Sapajus apella [5] it was 9%. Besides, the Ratio in series [2] stood at 1.8.
On to `C[C@]1(C(=O)[O-])CSC(c2cccc(O)c2O)=N1.[Na+]`, for which the Activity with Sapajus apella [1] is given as 83%; with Rattus norvegicus [25] it was 4.6%; in the series on Rattus norvegicus [3], 98%; in the series on Rattus norvegicus [4], 2%; with Sapajus apella [5], 17%. Also, the Ratio in series [2] worked out at 5.
For the compound `COCCOCCOCCOc1ccc(C2=N[C@@](C)(C(=O)O)CS2)c(O)c1`, the Activity in the series on Sapajus apella [1] was found to be 96%; in the series on Rattus norvegicus [6] it was 183 µg/kg; with Rattus norvegicus [3], 90%; with Rattus norvegicus [4], 10%; with Sapajus apella [5], 4%; with Rattus norvegicus [7], 8.8%. Also, the values for the Activity with Plasma [21], in the series with Plasma [22] and in the series on Plasma [23] were 28%, 92% and 97%, respectively. For the same compound, the Drug uptake worked out at 368 nmol/g with Kidney [16]; 252 nmol/g in the series with Kidney [8]; 41 nmol/g in the series on Kidney [17]; 34 nmol/g with Kidney [9]; 339 nmol/g in the series with Liver [18]; 315 nmol/g in the series with Liver [19]. Besides, the Drug uptake in series [24] was 30 nmol/g. For the same compound, the concentration at 0.5 h in [20] is 194 µM.
For the compound `COCCOCCOCCOc1ccc(O)c(C2=N[C@@](C)(C(=O)[O-])CS2)c1.[Na+]`, the Activity came out at 56% in the series with Sapajus apella [1]; 388 µg/kg with Rattus norvegicus [6]; 8% in the series on Rattus norvegicus [25]; 98% in the series on Rattus norvegicus [3]; 2% with Rattus norvegicus [4]; 8.1% in the series on Sapajus apella [15]. Besides, the Activity in the series with Sapajus apella [5] is recorded as 44%; in the series on Plasma [21], 39%; with Plasma [22], 54%; with Plasma [23], 82%. Besides, the Ratio in series [2] came to 1. For the same compound, the log distribution coefficient (logD) in series [14] was -1.27. The Drug uptake in the series on Kidney [16] was found to be 643 nmol/g; with Kidney [8], 435 nmol/g; in the series with Kidney [17], 321 nmol/g; in the series with Kidney [9] it was 116 nmol/g; in the series with Liver [18], 483 nmol/g; in the series on Liver [19], 315 nmol/g. This compound also yielded a Drug uptake in series [24] of 30 nmol/g. For the same compound, in series [20], the concentration at 0.5 h was determined as 324 µM.

One may read the logD as lipophilicity at a set pH, counting ionised and neutral species.
